The target in experiment [1] is Platelet-derived growth factor receptor alpha (Homo sapiens) (UniProt P16234). Put plainly: Inhibition of PDGFRA at 1 uM.
Experiment [2] has as its target Wee1-like protein kinase (Homo sapiens) (UniProt P30291). Put plainly: Inhibition of WEE1 at 1 uM.
Experiment [3] concerns the target Vascular endothelial growth factor receptor 3 (Homo sapiens) (UniProt P35916). Put plainly: Inhibition of FLT4 at 1 uM. The method in brief: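 Single-concentration screen on the Ambit KINOMEscan platform, run against a panel of 250–400 kinases. Per-kinase inhibition was also summarized as S(90), the fraction of kinases inhibited by more than 90%.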
The target in experiment [4] is T1, Phosphatidylinositol 5-phosphate 4-kinase type-2 beta (Homo sapiens) (UniProt P78356).
T1 sequence (whole entry): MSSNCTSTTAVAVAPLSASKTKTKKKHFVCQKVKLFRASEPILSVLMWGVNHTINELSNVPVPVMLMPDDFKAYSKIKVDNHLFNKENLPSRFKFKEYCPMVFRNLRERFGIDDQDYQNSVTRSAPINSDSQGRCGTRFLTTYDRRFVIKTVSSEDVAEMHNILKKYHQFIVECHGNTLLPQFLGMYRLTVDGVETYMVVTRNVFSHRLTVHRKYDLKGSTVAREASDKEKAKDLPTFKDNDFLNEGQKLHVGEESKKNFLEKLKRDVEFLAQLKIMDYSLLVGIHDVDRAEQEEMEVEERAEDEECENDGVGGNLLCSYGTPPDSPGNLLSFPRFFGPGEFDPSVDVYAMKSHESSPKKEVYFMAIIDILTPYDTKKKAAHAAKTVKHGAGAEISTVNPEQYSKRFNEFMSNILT
Put plainly: Inhibition of PIP5K2B at 1 uM.

For experiment [5], the target named is Bone morphogenetic protein receptor type-1A (Homo sapiens) (UniProt P36894). Put plainly: Inhibition of BMPR1A at 1 uM. The method in brief: (§1)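 Ambit KINOMEscan screen at a single concentration across a 250–400 kinase panel, recorded as percent inhibition. Selectivity was expressed as S(90), the fraction of kinases inhibited >90%.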
Bone morphogenetic protein receptor type-1A (Homo sapiens), sequence (P36894 whole entry): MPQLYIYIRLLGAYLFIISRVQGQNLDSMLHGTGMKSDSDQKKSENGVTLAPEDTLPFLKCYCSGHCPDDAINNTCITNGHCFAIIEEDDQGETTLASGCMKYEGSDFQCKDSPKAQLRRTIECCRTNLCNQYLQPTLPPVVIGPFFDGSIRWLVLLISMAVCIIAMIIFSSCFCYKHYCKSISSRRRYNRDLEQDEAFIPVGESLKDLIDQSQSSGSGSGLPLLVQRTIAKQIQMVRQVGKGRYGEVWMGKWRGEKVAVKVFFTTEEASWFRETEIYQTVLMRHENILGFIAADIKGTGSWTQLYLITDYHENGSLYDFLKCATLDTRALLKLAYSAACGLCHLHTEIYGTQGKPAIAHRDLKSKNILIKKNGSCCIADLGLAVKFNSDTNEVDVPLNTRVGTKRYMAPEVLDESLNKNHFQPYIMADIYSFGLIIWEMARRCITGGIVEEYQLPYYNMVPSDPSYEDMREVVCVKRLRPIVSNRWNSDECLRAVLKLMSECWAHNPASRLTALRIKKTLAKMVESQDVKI
Experiment [6] deals with Mitogen-activated protein kinase 6 (Homo sapiens) (UniProt Q16659). Put plainly: Inhibition of ERK3 at 1 uM.
Experiment [7] concerns the target T2, Protein kinase C epsilon type (Homo sapiens) (UniProt Q02156).
T2 sequence (whole entry): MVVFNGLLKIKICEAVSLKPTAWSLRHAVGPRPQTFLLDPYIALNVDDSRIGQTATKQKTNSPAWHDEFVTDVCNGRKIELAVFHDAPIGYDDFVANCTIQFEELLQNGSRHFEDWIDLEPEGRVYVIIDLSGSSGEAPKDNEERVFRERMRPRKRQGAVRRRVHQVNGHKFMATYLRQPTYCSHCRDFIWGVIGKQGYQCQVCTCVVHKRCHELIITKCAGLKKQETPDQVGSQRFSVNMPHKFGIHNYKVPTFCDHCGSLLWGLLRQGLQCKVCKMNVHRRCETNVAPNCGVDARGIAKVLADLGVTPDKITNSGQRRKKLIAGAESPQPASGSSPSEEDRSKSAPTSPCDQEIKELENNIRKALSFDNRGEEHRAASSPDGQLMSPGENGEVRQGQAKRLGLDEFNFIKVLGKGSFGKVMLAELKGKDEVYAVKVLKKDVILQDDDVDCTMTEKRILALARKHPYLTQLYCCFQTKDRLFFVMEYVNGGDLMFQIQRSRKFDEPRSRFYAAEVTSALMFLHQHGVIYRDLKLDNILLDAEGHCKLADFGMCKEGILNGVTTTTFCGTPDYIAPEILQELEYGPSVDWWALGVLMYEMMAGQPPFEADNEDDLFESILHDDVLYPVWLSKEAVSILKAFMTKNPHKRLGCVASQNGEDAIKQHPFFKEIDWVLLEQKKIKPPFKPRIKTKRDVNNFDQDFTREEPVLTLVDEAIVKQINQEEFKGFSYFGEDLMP
Put plainly: Inhibition of PRKCE at 1 uM.

Experiment [8] concerns Proto-oncogene tyrosine-protein kinase receptor Ret (Homo sapiens), P07949 [V804L]. Put plainly: Inhibition of RET V804L mutant at 1 uM.
Proto-oncogene tyrosine-protein kinase receptor Ret (Homo sapiens), P07949 [V804L], sequence (P07949 whole entry V804L, the tested form may be a part): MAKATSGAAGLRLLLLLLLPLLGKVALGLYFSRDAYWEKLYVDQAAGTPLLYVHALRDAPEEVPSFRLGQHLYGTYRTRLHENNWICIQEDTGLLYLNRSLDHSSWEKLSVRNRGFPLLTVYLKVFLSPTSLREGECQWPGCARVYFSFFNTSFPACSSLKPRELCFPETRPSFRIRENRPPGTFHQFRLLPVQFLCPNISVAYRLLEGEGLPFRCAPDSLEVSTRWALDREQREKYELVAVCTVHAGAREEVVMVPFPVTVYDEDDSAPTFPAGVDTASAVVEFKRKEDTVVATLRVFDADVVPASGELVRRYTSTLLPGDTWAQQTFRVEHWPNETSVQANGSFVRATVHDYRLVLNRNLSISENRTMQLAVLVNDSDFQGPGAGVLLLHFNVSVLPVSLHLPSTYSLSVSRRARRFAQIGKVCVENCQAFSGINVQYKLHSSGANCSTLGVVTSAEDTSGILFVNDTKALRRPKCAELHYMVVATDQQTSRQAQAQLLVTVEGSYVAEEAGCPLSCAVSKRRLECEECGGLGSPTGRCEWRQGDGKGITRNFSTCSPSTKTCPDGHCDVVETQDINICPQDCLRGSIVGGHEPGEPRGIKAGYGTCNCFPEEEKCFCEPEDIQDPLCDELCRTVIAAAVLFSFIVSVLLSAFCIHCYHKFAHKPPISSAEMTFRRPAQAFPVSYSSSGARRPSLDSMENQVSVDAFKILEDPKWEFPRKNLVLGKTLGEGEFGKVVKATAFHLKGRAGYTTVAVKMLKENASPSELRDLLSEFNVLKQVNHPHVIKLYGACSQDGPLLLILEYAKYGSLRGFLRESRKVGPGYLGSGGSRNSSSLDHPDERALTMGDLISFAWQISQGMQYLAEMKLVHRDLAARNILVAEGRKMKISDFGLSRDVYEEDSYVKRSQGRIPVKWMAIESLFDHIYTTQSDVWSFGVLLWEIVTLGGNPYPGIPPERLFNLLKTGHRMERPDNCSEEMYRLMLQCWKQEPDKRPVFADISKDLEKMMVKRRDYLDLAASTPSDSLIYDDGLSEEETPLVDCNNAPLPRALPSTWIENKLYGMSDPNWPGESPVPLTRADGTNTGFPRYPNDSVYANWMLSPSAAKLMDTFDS
Experiment [9] deals with Ribosomal protein S6 kinase alpha-6 (Homo sapiens) (UniProt Q9UK32). Put plainly: Inhibition of RPS6KA6 C-terminal domain2 at 1 uM.
Ribosomal protein S6 kinase alpha-6 (Homo sapiens), sequence (Q9UK32 whole entry, the tested form may be a part): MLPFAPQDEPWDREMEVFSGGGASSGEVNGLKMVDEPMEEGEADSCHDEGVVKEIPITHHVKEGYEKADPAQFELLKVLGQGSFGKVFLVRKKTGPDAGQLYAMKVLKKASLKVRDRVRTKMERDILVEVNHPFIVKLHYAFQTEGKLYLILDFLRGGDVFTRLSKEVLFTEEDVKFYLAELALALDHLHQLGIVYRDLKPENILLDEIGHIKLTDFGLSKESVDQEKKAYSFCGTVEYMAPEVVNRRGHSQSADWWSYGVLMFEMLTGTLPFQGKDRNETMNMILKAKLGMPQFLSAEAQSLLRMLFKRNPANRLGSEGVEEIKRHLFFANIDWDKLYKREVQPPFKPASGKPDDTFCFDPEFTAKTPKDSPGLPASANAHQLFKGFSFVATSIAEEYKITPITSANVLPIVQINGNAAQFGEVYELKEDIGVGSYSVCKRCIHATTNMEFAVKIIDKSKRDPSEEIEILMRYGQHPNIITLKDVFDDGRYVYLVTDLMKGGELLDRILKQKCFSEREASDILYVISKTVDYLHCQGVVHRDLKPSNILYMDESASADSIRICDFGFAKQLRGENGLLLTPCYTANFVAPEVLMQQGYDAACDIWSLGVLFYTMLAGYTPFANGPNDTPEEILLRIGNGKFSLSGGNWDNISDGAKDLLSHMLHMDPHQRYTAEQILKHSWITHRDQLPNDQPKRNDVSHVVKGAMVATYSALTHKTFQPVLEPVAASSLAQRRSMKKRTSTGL
Experiment [10] has as its target T3, Muscle, skeletal receptor tyrosine-protein kinase (Homo sapiens) (UniProt O15146).
T3 sequence (whole entry): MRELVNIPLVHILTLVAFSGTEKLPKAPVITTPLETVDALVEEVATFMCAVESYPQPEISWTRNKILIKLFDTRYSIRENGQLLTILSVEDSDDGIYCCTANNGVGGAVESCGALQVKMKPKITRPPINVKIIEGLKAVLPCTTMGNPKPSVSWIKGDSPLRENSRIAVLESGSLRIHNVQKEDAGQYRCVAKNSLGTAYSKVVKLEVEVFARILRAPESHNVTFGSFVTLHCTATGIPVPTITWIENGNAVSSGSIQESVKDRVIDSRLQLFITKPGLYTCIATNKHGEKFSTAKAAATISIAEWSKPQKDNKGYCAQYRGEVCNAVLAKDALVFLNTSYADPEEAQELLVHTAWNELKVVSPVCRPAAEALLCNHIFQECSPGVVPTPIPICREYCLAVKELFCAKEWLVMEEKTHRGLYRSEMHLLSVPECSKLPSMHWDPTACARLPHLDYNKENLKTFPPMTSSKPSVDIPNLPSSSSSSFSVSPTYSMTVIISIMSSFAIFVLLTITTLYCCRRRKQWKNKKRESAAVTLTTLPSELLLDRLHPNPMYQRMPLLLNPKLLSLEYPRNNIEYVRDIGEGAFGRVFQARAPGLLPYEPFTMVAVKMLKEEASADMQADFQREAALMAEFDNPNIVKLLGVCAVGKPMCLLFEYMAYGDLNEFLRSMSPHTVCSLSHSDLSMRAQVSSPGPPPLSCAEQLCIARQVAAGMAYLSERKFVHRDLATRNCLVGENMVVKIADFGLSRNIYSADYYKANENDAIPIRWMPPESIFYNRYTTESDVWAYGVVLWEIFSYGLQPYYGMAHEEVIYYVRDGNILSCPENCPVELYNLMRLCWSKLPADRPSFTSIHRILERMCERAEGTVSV
Put plainly: Inhibition of MUSK at 1 uM.

Experiment [11] concerns the target Dual specificity protein kinase CLK3 (Homo sapiens) (UniProt P49761). Put plainly: Inhibition of CLK3 at 1 uM. In a few lines:
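Single-concentration screen using Ambit Bioscience KINOMEscan technology across a panel of 250–400 kinases. Per-kinase inhibition from this screen was summarized as S(90), the fraction of kinases inhibited by more than 90%.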

Experiment [12] concerns the target Cyclin-dependent kinase 14 (Homo sapiens) (UniProt O94921). Put plainly: Inhibition of PFTK1 at 1 uM.
Experiment [13] concerns the target Mitogen-activated protein kinase kinase kinase 9 (Homo sapiens) (UniProt P80192). Put plainly: Inhibition of MLK1 at 1 uM.
Experiment [14] deals with Cyclin-dependent kinase-like 3 (Homo sapiens) (UniProt Q8IVW4). Put plainly: Inhibition of CDKL3 at 1 uM.
Cyclin-dependent kinase-like 3 (Homo sapiens), sequence (Q8IVW4 whole entry, looked up): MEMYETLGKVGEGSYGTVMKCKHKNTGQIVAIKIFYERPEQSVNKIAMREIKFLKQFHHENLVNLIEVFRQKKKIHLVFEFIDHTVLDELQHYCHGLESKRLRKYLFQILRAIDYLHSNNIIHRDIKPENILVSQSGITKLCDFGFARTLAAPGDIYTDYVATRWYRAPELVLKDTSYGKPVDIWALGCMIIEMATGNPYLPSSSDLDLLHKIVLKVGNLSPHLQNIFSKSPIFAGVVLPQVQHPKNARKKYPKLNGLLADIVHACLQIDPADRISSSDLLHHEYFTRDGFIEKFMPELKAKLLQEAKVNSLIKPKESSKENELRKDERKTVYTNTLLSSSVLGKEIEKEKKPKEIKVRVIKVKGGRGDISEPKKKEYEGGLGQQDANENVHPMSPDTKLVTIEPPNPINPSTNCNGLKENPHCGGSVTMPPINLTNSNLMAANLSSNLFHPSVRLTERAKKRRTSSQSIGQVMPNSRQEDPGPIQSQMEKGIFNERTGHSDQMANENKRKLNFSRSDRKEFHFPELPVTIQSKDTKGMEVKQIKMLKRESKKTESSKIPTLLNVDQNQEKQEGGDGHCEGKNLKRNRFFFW
Experiment [15] has as its target Tyrosine-protein kinase ABL1 (Homo sapiens) (UniProt P00519). Put plainly: Inhibition of ABL1 at 1 uM. In a few lines: as §1

Dual specificity protein kinase CLK3 (Homo sapiens), sequence (P49761 whole entry, looked up): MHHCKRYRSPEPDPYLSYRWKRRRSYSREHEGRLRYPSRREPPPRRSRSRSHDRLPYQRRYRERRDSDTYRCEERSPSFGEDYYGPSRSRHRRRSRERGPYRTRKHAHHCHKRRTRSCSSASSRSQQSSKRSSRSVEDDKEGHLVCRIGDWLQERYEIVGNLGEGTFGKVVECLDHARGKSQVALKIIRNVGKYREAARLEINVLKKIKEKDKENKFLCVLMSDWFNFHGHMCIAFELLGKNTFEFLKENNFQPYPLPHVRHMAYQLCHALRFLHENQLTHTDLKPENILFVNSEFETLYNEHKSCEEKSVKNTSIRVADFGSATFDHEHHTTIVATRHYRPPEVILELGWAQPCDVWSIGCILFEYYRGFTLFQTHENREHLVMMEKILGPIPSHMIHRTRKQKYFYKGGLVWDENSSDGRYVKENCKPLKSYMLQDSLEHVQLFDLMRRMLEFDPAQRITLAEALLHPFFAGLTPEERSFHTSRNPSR
Tyrosine-protein kinase ABL1 (Homo sapiens), sequence (P00519 whole entry): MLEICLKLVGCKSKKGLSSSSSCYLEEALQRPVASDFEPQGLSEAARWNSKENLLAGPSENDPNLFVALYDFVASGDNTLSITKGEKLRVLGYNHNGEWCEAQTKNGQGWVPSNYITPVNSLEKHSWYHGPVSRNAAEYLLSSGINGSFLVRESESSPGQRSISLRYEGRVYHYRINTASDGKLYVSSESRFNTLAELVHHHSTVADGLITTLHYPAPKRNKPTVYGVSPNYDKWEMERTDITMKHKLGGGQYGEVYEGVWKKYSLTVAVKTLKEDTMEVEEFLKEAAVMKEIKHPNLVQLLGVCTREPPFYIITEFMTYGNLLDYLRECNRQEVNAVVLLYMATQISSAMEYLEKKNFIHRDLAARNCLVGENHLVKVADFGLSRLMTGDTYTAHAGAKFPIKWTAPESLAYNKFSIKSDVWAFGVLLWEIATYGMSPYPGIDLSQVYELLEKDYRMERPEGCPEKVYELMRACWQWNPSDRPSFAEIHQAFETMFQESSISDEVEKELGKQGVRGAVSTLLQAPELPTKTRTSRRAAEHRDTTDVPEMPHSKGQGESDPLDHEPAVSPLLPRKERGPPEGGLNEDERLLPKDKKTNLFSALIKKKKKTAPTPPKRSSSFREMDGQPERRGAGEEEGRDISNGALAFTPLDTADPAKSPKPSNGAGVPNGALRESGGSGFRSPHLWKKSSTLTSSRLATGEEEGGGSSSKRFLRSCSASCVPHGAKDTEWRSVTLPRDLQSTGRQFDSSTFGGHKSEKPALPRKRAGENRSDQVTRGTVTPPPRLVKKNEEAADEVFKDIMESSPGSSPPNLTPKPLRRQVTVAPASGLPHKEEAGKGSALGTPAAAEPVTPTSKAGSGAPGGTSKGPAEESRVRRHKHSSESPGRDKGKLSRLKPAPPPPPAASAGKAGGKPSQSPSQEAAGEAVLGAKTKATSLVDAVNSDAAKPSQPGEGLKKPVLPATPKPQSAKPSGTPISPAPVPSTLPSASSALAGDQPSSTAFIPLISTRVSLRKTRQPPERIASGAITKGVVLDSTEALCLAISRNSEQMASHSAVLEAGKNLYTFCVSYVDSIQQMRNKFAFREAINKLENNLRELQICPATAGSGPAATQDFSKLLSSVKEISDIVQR
Cyclin-dependent kinase 14 (Homo sapiens), sequence (O94921 whole entry): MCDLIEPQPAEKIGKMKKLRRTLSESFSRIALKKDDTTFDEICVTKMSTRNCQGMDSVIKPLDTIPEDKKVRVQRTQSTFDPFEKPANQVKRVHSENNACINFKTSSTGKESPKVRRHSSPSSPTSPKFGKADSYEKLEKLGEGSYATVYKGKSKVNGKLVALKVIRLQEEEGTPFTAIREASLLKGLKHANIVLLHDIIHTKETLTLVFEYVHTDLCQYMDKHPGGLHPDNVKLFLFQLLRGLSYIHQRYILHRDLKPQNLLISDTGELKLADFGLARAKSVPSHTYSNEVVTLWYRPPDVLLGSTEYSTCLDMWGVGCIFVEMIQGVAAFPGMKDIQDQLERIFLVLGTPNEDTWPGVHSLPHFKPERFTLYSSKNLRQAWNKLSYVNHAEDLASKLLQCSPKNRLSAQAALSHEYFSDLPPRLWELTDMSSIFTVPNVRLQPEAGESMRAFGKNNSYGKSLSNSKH

In the case of `CN1CCN(c2ccc(-c3cnc4c(c3)N(Cc3cc(F)ccc3F)CCN4)cn2)CC1`, the inhibition in experiment [1], in experiment [2], in experiment [3], in experiment [4], in experiment [5] and in [6] was below 50% in each case. Moreover, the inhibition in [7], in [8], in experiment [9], in experiment [10], in [11] and in [12] was below 50% throughout. The inhibition (commonly the drop in the measured response relative to a control, in per cent) is below 50% in experiment [13], below 50% in [14] and 59% in experiment [15].

These data come from ChEMBL document CHEMBL1165965, “Synthesis and structure-activity relationships of 1,2,3,4-tetrahydropyrido[2,3-b]pyrazines as potent and selective inhibitors of the anaplastic lymphoma kinase” (Bioorg Med Chem, 2010).
